Measurements reported in ChEMBL document CHEMBL1132193, “Fluorescent pseudo-peptide linear vasopressin antagonists: design, synthesis, and applications” (J Med Chem, 1999).
Where a SMILES comes first, the peptide text is derived from it. [ ]: non-standard residue; d: D form. The star is where a group is joined. X1 = O=C(Cc1ccc(O)cc1)*

Key:
[1] = target: Vasopressin V1a receptor (Homo sapiens, UniProt P37288); test: Displacement of [125I]- HO-LVA from human Vasopressin V1a receptor in membranes of CHO cells; format: cell membranes
Chain of Vasopressin V1a receptor (P37288 whole entry): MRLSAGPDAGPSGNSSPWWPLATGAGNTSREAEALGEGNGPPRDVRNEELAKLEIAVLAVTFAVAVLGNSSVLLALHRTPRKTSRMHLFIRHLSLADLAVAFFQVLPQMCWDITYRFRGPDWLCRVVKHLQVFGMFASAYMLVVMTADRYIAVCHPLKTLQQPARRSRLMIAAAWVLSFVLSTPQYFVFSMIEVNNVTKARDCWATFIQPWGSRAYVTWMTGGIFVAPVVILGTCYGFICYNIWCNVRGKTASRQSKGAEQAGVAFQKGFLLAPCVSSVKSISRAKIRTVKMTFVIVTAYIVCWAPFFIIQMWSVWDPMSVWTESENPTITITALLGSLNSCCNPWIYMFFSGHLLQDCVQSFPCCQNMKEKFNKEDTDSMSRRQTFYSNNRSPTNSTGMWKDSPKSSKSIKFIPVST
Summary of the method: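 CHO membranes expressing human V1a receptor (0.5–1 μg protein/assay), 50–70 pM [125I]HO-LVA. Incubated 1 h at 30 °C, equilibrium by 30 min. Competitor 1 pM to 10 μM; 1 μM unlabeled ligand defined nonspecific binding. Ki = IC50/(1+[*L]/Kd), nonlinear least-squares; at least three assays in triplicate.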

[2] = target: T1, Oxytocin receptor (Homo sapiens, UniProt P30559); test: The inhibition constant (Ki(nM)) by displacement of [125I]- HO-LVA radiolabeled ligand using membranes of CHO cells of human Oxytocin receptor; format: cell membranes
T1 sequence (P30559 whole entry): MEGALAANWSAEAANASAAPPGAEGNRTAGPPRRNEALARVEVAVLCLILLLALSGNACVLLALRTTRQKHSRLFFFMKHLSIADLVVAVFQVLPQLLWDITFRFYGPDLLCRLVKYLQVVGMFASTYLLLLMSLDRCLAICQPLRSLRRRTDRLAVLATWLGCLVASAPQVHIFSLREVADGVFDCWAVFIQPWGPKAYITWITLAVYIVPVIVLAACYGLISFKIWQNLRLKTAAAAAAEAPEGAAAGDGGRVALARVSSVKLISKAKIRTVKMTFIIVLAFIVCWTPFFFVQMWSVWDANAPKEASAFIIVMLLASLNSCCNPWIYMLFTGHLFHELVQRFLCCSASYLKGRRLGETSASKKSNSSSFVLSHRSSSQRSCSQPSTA

[3] = target: T2, Vasopressin V1b receptor (Homo sapiens, UniProt P47901); test: Compound was tested for its ability to displace [125I]- HO-LVA ligand from human Vasopressin V1b receptor in the membranes of CHO cells; format: cell membranes
T2 sequence (P47901 whole entry): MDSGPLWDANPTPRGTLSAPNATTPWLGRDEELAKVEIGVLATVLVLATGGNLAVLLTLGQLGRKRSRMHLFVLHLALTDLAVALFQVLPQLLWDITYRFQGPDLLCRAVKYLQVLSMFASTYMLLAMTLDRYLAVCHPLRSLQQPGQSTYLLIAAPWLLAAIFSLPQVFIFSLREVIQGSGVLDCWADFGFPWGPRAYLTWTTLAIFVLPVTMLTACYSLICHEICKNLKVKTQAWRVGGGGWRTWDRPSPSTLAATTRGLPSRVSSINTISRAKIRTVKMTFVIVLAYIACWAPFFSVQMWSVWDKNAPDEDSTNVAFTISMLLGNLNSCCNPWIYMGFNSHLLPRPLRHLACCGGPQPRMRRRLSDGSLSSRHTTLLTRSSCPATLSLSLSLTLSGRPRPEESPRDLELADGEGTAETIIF
Summary of the method: (§1)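 Human V1b receptor in CHO cell membranes; competition against 1 nM [125I]HO-LVA. Membranes at 0.5–1 μg protein/assay, 1 h at 30 °C. Competitor spanned 1 pM to 10 μM; nonspecific binding with 1 μM unlabeled ligand. Ki = IC50/(1+[*L]/Kd) by nonlinear least-squares fit, ≥3 assays in triplicate.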

[4] = target: T3, Vasopressin V2 receptor (Homo sapiens, UniProt P30518); test: Compound was tested for its ability to of [125I]- HO-LVA radiolabeled ligand using membranes of CHO cells of human Vasopressin V2 receptor; format: cell-based
T3 sequence (P30518 whole entry): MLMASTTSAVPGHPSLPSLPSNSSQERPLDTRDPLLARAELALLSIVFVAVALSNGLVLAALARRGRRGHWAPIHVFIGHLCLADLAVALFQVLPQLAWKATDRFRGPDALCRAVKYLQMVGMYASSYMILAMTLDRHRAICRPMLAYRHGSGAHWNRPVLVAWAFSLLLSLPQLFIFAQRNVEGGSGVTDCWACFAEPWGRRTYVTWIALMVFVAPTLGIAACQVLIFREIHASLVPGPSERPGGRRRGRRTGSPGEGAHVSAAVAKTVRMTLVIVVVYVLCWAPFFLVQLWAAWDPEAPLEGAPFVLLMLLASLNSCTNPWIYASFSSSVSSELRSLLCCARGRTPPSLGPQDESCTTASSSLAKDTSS

[5] = target: T3, Vasopressin V2 receptor; test: The inhibition constant (Ki(nM)) by displacement of [125I]- HO-LVA radiolabeled ligand using membranes of CHO cells of human Vasopressin V2 receptor; format: cell membranes
[6] = target: T2, Vasopressin V1b receptor; test: The inhibition constant (Ki(nM)) by displacement of [125I]- HO-LVA radiolabeled ligand using membranes of CHO cells of human Vasopressin V1b receptor; format: cell membranes; summary of the method: as §1

Structure (SMILES) | Ki [1] [nM] | Ki [2] [nM] | other results
COc1ccc(C[C@@H](NC(=O)CCc2ccc(O)cc2)C(=O)N[C@@H](Cc2ccccc2)C(=O)N[C@@H](CCC(N)=O)C(=O)N[C@@H](CC(N)=O)C(=O)N[C@@H](CCCCNC(=O)c2ccc3c(c2)C(=O)OC32c3ccc(O)cc3Oc3cc(O)ccc32)C(=O)N2CCC[C@H]2C(=O)N[C@@H](CCCNC(=N)N)C(N)=O)cc1 | 5.6 |  | 
COc1ccc(C[C@@H](NC(=O)CCc2ccc(O)cc2)C(=O)N[C@@H](Cc2ccccc2)C(=O)N[C@@H](CCC(N)=O)C(=O)N[C@@H](CC(N)=O)C(=O)N[C@@H](CCCNC(=N)N)C(=O)N2CCC[C@H]2C(=O)N[C@@H](CCCCNC(=O)c2ccc3c(c2)C2(OC3=O)c3ccc(N(C)C)cc3Oc3cc(N(C)C)ccc32)C(N)=O)cc1 | 0.17 |  | 
COc1ccc(C[C@@H](NC(=O)Cc2ccc(O)cc2)C(=O)N[C@@H](Cc2ccccc2)C(=O)N[C@@H](CCC(N)=O)C(=O)N[C@@H](CC(N)=O)C(=O)N[C@@H](CCCN=C(N)N)C(=O)N2CCC[C@H]2C(=O)N[C@@H](CCCN=C(N)N)C(N)=O)cc1 (X1-[dY](Me)FQNRPR-NH2) | 0.08 | 2.7 | Ki [3]: 5.9 nM; Ki [4]: 137 nM
COc1ccc(C[C@@H](NC(=O)CCc2ccc(O)cc2)C(=O)N[C@@H](Cc2ccccc2)C(=O)N[C@@H](CCC(N)=O)C(=O)N[C@@H](CC(N)=O)C(=O)N[C@@H](CCCNC(=N)N)C(=O)N2CCC[C@H]2C(=O)N[C@@H](CCCCNC(=O)c2ccc3c(c2)C(=O)OC32c3ccc(N(C)C)cc3Oc3cc(N(C)C)ccc32)C(N)=O)cc1 | 0.07 | 1.2 | Ki [5]: 7500 nM; Ki [6]: 27 nM
COc1ccc(C[C@@H](NC(=O)CCc2ccc(O)cc2)C(=O)N[C@@H](Cc2ccccc2)C(=O)N[C@@H](CCC(N)=O)C(=O)N[C@@H](CC(N)=O)C(=O)N[C@@H](CCCCNC(=O)c2ccc3c(c2)C2(OC3=O)c3ccc(N(C)C)cc3Oc3cc(N(C)C)ccc32)C(=O)N2CCC[C@H]2C(=O)N[C@@H](CCCNC(=N)N)C(N)=O)cc1 | 3.3 |  | 
COc1ccc(C[C@@H](NC(=O)CCc2ccc(O)cc2)C(=O)N[C@@H](Cc2ccccc2)C(=O)N[C@@H](CCC(N)=O)C(=O)N[C@@H](CC(N)=O)C(=O)N[C@@H](CCCNC(=N)N)C(=O)N2CCC[C@H]2C(=O)N[C@@H](CCCCNC(=O)c2ccc3c(c2)C2(OC3=O)c3ccc(O)cc3Oc3cc(O)ccc32)C(N)=O)cc1 | 0.23 |  | 
COc1ccc(C[C@@H](NC(=O)CCc2ccc(O)cc2)C(=O)N[C@@H](Cc2ccccc2)C(=O)N[C@@H](CCC(N)=O)C(=O)N[C@@H](CC(N)=O)C(=O)N[C@@H](CCCCNC(=O)c2ccc3c(c2)C(=O)OC32c3ccc(N(C)C)cc3Oc3cc(N(C)C)ccc32)C(=O)N2CCC[C@H]2C(=O)N[C@@H](CCCNC(=N)N)C(N)=O)cc1 | 1.3 |  | 
COc1ccc(C[C@@H](NC(=O)CCc2ccc(O)cc2)C(=O)N[C@@H](Cc2ccccc2)C(=O)N[C@@H](CCC(N)=O)C(=O)N[C@@H](CC(N)=O)C(=O)N[C@@H](CCCNC(=N)N)C(=O)N2CCC[C@H]2C(=O)N[C@@H](CCCCNC(=O)c2ccc3c(c2)C(=O)OC32c3ccc(O)cc3Oc3cc(O)ccc32)C(N)=O)cc1 | 0.17 | 1.6 | Ki [5]: 9200 nM; Ki [6]: 142 nM
COc1ccc(C[C@@H](NC(=O)Cc2ccccc2)C(=O)N[C@@H](Cc2ccccc2)C(=O)N[C@@H](CCC(N)=O)C(=O)N[C@@H](CC(N)=O)C(=O)N[C@@H](CCCN=C(N)N)C(=O)N2CCC[C@H]2C(=O)N[C@@H](CCCN=C(N)N)C(N)=O)cc1 |  |  | Ki ([5]; cho): 282 nM; Ki ([2]; cho): 1.1 nM; Ki ([6]; cho): 9.4 nM; Ki ([1]; cho): 0.8 nM
CCN(CC)c1ccc2c(-c3ccccc3C(=O)N[C@H](Cc3ccc(OC)cc3)C(=O)N[C@@H](Cc3ccccc3)C(=O)N[C@@H](CCC(N)=O)C(=O)N[C@@H](CC(N)=O)C(=O)N[C@@H](CCCNC(=N)N)C(=O)N3CCC[C@H]3C(=O)N[C@@H](CCCNC(=N)N)C(=O)N[C@@H](Cc3ccc(O)cc3)C(N)=O)c3ccc(=[N+](CC)CC)cc-3oc2c1 |  |  | Ki ([1]; cho): > 500 nM
